ChEMBL document CHEMBL2396655, “Design, synthesis, and biological evaluation of (E)-N-aryl-2-arylethenesulfonamide analogues as potent and orally bioavailable microtubule-targeted anticancer agents” (J Med Chem, 2013)
Calls of active or inactive are those of the source. The calls are words filed in the database; no cut-off is given here.

Assays:
MDCK = experiment: Efflux ratio of permeability from basolateral to apical over apical to basolateral side in MDCK cells expressing MDR-1; conditions: dog
Plasma = experiment: Plasma protein binding in dog at 10 to 50 uM by equilibrium dialysis; format: ADME, cell-free, Canis lupus familiaris
MES-SA = experiment: Resistance factor, ratio of GI50 for multidrug-resistant human MES-SA/Dx5 cells to GI50 for human MES-SA cells; format: functional
Tubulin (Sus scrofa) [1] = molecular target: T1, Tubulin (Sus scrofa) (UniProt P02554+P02550); experiment: Competitive binding affinity to pig brain tubulin vinblastine binding site at 0.1 to 100 uM after 1 hr by mass spectrophotometric analysis in presence of vinblastine
How it was run: (§1)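 Porcine brain tubulin (1.0 mg/mL) in PIPES 80 mM, MgCl₂ 2 mM, EGTA 0.5 mM, pH 6.9, at 37 °C. […] Competitor was 0.1–100 μM for 1 h. Unbound ligand in the 30 kDa ultrafiltrate was measured by MS. Runs were in triplicate; IC50 came from a Hill fit.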

K562 = experiment: Cytotoxicity against human K562 cells after 96 hrs by trypan blue exclusion assay; format: functional, cell-based
How it was run: (§2)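 Cells were grown in DMEM or RPMI with 10% FBS and plated at 2.5×10⁴ cells/well in 12-well dishes. Compounds were added 24 h later at various concentrations. After 96 h, viable cells were counted by trypan blue exclusion from duplicate wells. Results are the mean of two independent experiments.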

Liver [2] = experiment: Metabolic stability in dog liver S9 fraction assessed as compound remaining at 10 uM after 1 hr by LC-MS/MS analysis; format: ADME, subcellular, Canis lupus familiaris; conditions: s9, 1 h
How it was run: (§3)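 Compound at 10 μM was incubated with rat, dog or human liver S9 fraction (1 mg/mL) for 0, 30 and 60 min. Parent remaining at 1 h was quantified by LC-MS/MS.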

Mus musculus [3] = experiment: Toxicity in NCR-nu/nu mouse assessed as reduction in body weight at 20 mg/kg, ip treated 3 times a week for 2 weeks measured on alternate days for 14 days; format: organism-based; parameters: dose 20 mg/kg, route intraperitoneal; conditions: in vivo, 336 h
How it was run: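 Female athymic NCr-nu/nu mice bearing subcutaneous BT20 hind-leg tumors (~100–150 mm³) were given 20 mg/kg IP in DMSO (0.1 mL), 3 times a week for 2 weeks (N=8; vehicle N=7).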

DU-145 [4] = experiment: Cell cycle arrest in human DU145 cells assessed as accumulation at subG1 phase at 0.005 to 0.02 uM after 24 hrs by propidium iodide staining-based FACS flow cytometric analysis; format: functional
How it was run: (§4)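 DU145 cells were plated at 1.0×10⁶ per dish in DMEM/10% FBS and treated 24 h later with increasing concentrations. After 24 h, attached and floating cells were pooled and fixed in ice-cold 70% ethanol for at least 24 h. Cells were stained with propidium iodide (50 μg/mL) plus RNase A for 30 min at 37 °C, then read on a FACScan with cell-cycle modelling.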

Liver [5] = experiment: Metabolic stability in human liver S9 fraction assessed as compound remaining at 10 uM after 1 hr by LC-MS/MS analysis; format: ADME, subcellular; conditions: s9, 1 h
How it was run: as §3

Mus musculus [6] = experiment: Volume of distribution at steady state in ICR mouse at 5 mg/kg, iv by LC-MS/MS analysis; format: ADME, organism-based; parameters: dose 5 mg/kg, route intravenous; conditions: in vivo
How it was run: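 Male ICR mice, 6–8 weeks old (N=3 per group), with a carotid artery cannula implanted one day before dosing. Dosed at 5 mg/kg in NMP:PEG300:water (1:4:5) as an IV bolus or by oral gavage. Blood drawn at 2–360 min; plasma protein-precipitated with acetonitrile containing internal standard, assayed by LC/MS/MS; noncompartmental analysis.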

DU-145 [7] = experiment: Cell cycle arrest in human DU145 cells assessed as accumulation at G2/M phase at 0.02 uM after 24 hrs by propidium iodide staining-based FACS flow cytometric analysis; format: functional
How it was run: as §4

[8] = Cytotoxicity against human NAMALWA cells after 96 hrs by trypan blue exclusion assay; format: functional; conditions: NAMALVA
How it was run: as §2

CCRF-CEM = experiment: Resistance factor, ratio of GI50 for multidrug-resistant human CEM/C2 cells to GI50 for human CEM cells; format: functional
Tubulin (Sus scrofa) [9] = molecular target: T1, Tubulin (Sus scrofa); experiment: Competitive binding affinity to pig brain tubulin paclitaxel binding site at 0.1 to 100 uM after 1 hr by mass spectrophotometric analysis in presence of paclitaxel and GTP
How it was run: as §1

DU-145 [10] = experiment: Cytotoxicity against human DU145 cells after 96 hrs by trypan blue exclusion assay; format: functional, cell-based
How it was run: as §2

DU-145 [11] = experiment: Mitotoic arrest in human DU145 cells assessed as rosette of condensed DNA without mitotic spindle at 25 nM after 24 hrs by FITC and propidium iodide staining-based confocal laser microscopic analysis; format: functional, cell-based
How it was run: (§5)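 DU145 cells grown on glass coverslips, exposed to 0.025 μM for 24 h, fixed in 4% paraformaldehyde, permeabilized in PBS with 10% FBS/0.1% Triton X-100, stained with FITC-conjugated anti-α-tubulin (DM1A, 1 h, 37 °C) and propidium iodide (1 μg/mL, 5 min), then imaged by confocal microscopy (60× objective, XYZ-sectioning); DMSO-treated cells as vehicle.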

DU-145 [12] = experiment: Induction of apoptosis in human DU145 cells assessed as caspase activation at 10 to 20 nM after 24 to 72 hrs by Western blotting analysis; format: functional, cell-based
DU-145 [13] = experiment: Mitotoic arrest in human DU145 cells assessed as complete loss of coordination in mitotic spindle assembly at 25 nM after 24 hrs by FITC and propidium iodide staining-based confocal laser microscopic analysis; format: functional, cell-based
How it was run: as §5

MIA PaCa-2 = experiment: Antitumor activity against human MIAPaCa2 cells assessed as inhibition of anchorage-independent growth after 3 weeks by NBT staining-based soft agar assay; format: functional, cell-based
How it was run: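 MIA-PaCa-2 cells (1.0×10⁵) in growth medium with compound were mixed into 0.4% Noble top agar over a 0.8% bottom layer. Each concentration was plated in triplicate. Plates were incubated 3 weeks at 37 °C, 5% CO₂, then stained with 0.05% nitroblue tetrazolium for 48 h and photographed.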

[14] = Cytotoxicity against human H80 cells after 96 hrs by trypan blue exclusion assay; format: functional; conditions: H80, 96 h
How it was run: as §2

DU-145 [15] = experiment: Mitotoic arrest in human DU145 cells assessed as complete depolymerization of microtubule cytoskeleton at 25 nM after 24 hrs by FITC and propidium iodide staining-based confocal laser microscopic analysis; format: functional, cell-based
How it was run: as §5

Mus musculus [16] = experiment: AUC in ICR mouse at 5 mg/kg, iv by LC-MS/MS analysis; format: ADME, organism-based, Plasma; parameters: dose 5 mg/kg, route intravenous; conditions: in vivo
How it was run: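 Male ICR mice, 6–8 weeks old, N=3 per group. Single 5 mg/kg dose in NMP:PEG300:water (1:4:5 v/v), given as IV bolus or oral gavage. Serial arterial blood was drawn through a carotid cannula at 2–360 min. Plasma was protein-precipitated with acetonitrile containing internal standard and assayed by LC/MS/MS. Parameters were derived by noncompartmental analysis.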

DU-145 [17] = experiment: Mitotoic arrest in human DU145 cells assessed as appearance of abnormal spindles at 25 nM after 24 hrs by FITC and propidium iodide staining-based confocal laser microscopic analysis; format: functional, cell-based
How it was run: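 DU145 cells on glass coverslips were treated with 0.025 μM compound or DMSO for 24 h and fixed in 4% paraformaldehyde. After blocking and permeabilizing in PBS with 10% FBS and 0.1% Triton X-100, they were stained with FITC anti-α-tubulin (DM1A) for 1 h at 37 °C and with propidium iodide 1 μg/mL. Imaging was by confocal microscopy, 60× objective, as z-sections.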

COc1cc(OC)c(/C=C/S(=O)(=O)Nc2ccc(OC)c(N)c2)c(OC)c1
Ratio (MDCK): 7.9 | PPB (Plasma): 98.48% | RatioGI50 (MES-SA): 1.6 | Activity (Tubulin (Sus scrofa) [1]): inactive | Activity (K562): Dose-dependent effect | GI50 (K562; K562, 96 h): 3 nM | IC50 (K562; K562, 96 h): 3 nM | Stability (Liver [2]): 57% | Activity (Mus musculus [3]): Non-toxic | Activity (DU-145 [4]): Active | Stability (Liver [5]): 20% | Vdss (Mus musculus [6]): 2.13 L/kg | Activity (DU-145 [7]): Active | GI50 [8]: 8 nM | RatioGI50 (CCRF-CEM): 1 | Activity (Tubulin (Sus scrofa) [9]): inactive | Activity (DU-145 [10]): Dose-dependent effect | IC50 (DU-145 [10]; DU-145, 96 h): 5 nM | Activity (DU-145 [11]): Active | Activity (DU-145 [12]): Active | Activity (DU-145 [13]): Active | inhibition (MIA PaCa-2): Dose-dependent effect | GI50 [14]: 4 nM | Activity (DU-145 [15]): Active | AUC (Mus musculus [16]): 2040 ng·h/mL | Activity (DU-145 [17]): Active
